According to publication PMC7316630 (Nature immunology, 2020):
Counter-ions that a name gives are not always drawn. Peptide text beside a SMILES is read from it. * marks the point of attachment. Cbz = O=C(OCc1ccccc1)*; CH2F = FC*

Tests used:
human GSDMD = biological target: T1, human GSDMD (Homo sapiens, UniProt P57764); format: biochemical; conditions: for Inhibition of GSDMD and caspase-11-mediated liposome leakage (in words): GSDMD 0.3 μM plus caspase-11 0.15 μM, LDC7559 at up to 50 μM
T1 sequence (P57764 1-484): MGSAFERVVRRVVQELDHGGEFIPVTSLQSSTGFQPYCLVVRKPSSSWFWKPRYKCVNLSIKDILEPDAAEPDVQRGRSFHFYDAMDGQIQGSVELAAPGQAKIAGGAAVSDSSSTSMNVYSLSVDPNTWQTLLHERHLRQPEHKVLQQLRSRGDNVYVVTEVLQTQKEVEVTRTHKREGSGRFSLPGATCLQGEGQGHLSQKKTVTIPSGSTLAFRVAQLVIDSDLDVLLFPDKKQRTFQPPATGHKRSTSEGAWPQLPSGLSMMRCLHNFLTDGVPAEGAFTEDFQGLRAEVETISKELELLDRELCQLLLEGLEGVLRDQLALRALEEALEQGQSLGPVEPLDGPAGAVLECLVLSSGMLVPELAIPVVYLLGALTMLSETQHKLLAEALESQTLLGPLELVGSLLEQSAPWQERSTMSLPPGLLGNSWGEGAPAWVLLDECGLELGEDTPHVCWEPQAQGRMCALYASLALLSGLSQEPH

HT-29 cells = assay: Necroptosis induced by TNF, SMAC mimetic and z-VAD-fmk, CellTiter-Glo; format: cell-based; conditions: disulfiram 10 and 50 μM, NSA 2 μM, Nec 10 μM; 1 hr pretreatment; 24 hrs
Method in brief: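 HT-29 cells were pretreated for 1 hr. Necroptosis was then induced with TNF (20 ng/ml), SMAC mimetic (100 nM) and z-VAD-fmk (20 μM). Viability was read 24 hrs later as ATP by CellTiter-Glo luminescence.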

LPS-primed THP-1 cells [1] = assay: Immunoblot of caspase-1, GSDMD, pro-IL-1β cleavage and IL-1β release; format: cell-based, human; conditions: 30 μM, 1 hr before nigericin
LPS-primed THP-1 cells [2] = assay: GSDMD membrane staining and pyroptotic bubbles, confocal microscopy; format: cell-based, human; conditions: 30 μM; 30 min after nigericin
Method in brief: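 PMA-differentiated THP-1 cells were primed with LPS (1 μg/ml, 4 hrs), pretreated for 1 hr and given nigericin. They were fixed (4% PFA), permeabilized (0.1% Triton X-100), blocked (5% BSA) and stained with an in-house mouse monoclonal anti-GSDMD antibody. Confocal images were scored for cells with membrane GSDMD staining and pyroptotic bubbles across 40 high-power fields per sample, in 5 independent experiments. Two-tailed Student's t-test was used.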

LPS-primed THP-1 cells [3] = assay: ASC speck formation, immunofluorescence; format: cell-based, human; conditions: 30 μM, 1 hr before nigericin; 20 min after nigericin
Method in brief: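 THP-1 cells were differentiated with 50 nM PMA for 36 hrs, primed with LPS (1 μg/ml) for 4 hrs, and pretreated with test compound, vehicle or z-VAD-fmk, then given nigericin (20 μM). Cells on coverslips were fixed in 4% paraformaldehyde for 15 min, permeabilized in 0.1% Triton X-100 for 5 min and blocked in 5% BSA for 1 hr. ASC was then immunostained.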

LPS-primed iBMDMs = assay: Immunoblot of caspase-1, GSDMD, pro-IL-1β cleavage and IL-1β release; format: cell-based, mouse; conditions: 1 hr before nigericin; lysates 1 hr later
Method in brief: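 Mouse iBMDMs were pretreated for 1 hr with test compound, Bay 11-7082, necrosulfonamide or z-VAD-fmk, then given nigericin. Whole cell lysates and culture supernatants were harvested 1 hr after nigericin and immunoblotted with the indicated antibodies. Data come from three independent experiments.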

C57BL/6J mice = assay: LPS-induced sepsis, survival; format: in vivo, mouse; conditions: LPS 25 mg/kg; 50 mg/kg i.p. 4 hrs before and daily after LPS
THP-1 = assay: Nigericin-induced IL-1β secretion, ELISA; format: cell-based, human; conditions: potency comparable to z-VAD-fmk
iBMDM = assay: LPS transfection-induced IL-1β secretion, ELISA; format: cell-based, mouse; conditions: 2.5 h; potency comparable to z-VAD-fmk
pre-cleaved mouse GSDMA3 = biological target: T2, pre-cleaved mouse GSDMA3 (Mus musculus, UniProt Q5Y4Y6); assay: Liposome leakage by pre-cleaved GSDMA3; format: biochemical; conditions: pre-cleaved mouse GSDMA3 0.3 μM
T2 sequence (Q5Y4Y6 with tags, fused parts or gaps limits assumed): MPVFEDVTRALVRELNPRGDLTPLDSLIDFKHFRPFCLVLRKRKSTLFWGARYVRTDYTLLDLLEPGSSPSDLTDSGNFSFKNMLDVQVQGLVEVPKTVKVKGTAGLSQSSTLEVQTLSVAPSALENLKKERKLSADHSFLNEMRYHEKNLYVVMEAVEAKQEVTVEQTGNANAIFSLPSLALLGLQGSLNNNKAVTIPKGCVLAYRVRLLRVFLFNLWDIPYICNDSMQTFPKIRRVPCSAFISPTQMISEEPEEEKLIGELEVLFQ

LPS-primed THP-1 = assay: LPS + nigericin cell death with or without Cu; format: cell-based, human; conditions: with versus without Cu(II)
Mouse iBMDMs = assay: AIM2 inflammasome cell death, poly; format: cell-based; conditions: 5–40 μM, 1 hr pretreatment, 4 hrs

How did the “Inhibition of GSDMD and caspase-11-mediated liposome leakage (in words)” value (from here on “Inhibition … (in words)”) (human GSDMD) turn out when `COC(=O)/C=C/C(=O)OC` [DMF, dimethyl fumarate] was run?
Its value is “hardly any activity”.

With `CN1C(=O)C(Cc2c[nH]c3ccccc23)NC1=S` (centres unmarked) [necrostatin-1] as the compound, how does the “Effect on necroptosis (cell viability)” value (HT-29 cells) read?
Its value is “blocked”.

Which “Proteolytic processing of caspase-1, GSDMD and pro-IL-1β” value (LPS-primed THP-1 cells [1]; lysates 1 hr later) does the source give for `COC(=O)C[C@H](NC(=O)[C@H](C)NC(=O)[C@@H](NC(=O)OCc1ccccc1)C(C)C)C(=O)CF` [z-VAD-fmk] (Cbz-Val-Ala-Asp(OMe)-CH2F) here?
Its value is “inhibited the processing of all 3 proteins”.

And the “GSDMD membrane staining and appearance of pyroptotic bubbles” value (LPS-primed THP-1 cells [2])?
The value was “completely blocked”.

What about the ASC speck formation (LPS-primed THP-1 cells [3]) of the same compound?
The ASC speck formation was “not inhibited”.

For `Cc1ccc(S(=O)(=O)/C=C/C#N)cc1` [Bay 11–7082], which “Inhibition … (in words)” value (human GSDMD) is on record?
Its value is “moderately inhibited”.

What about the “Proteolytic processing of caspase-1, GSDMD and pro-IL-1β” value (LPS-primed iBMDMs) of the same compound?
The value was “inhibited”.

With `CCN(CC)C(=S)SSC(=S)N(CC)CC` [C-23, tetraethylthiuram disulfide] as the compound, how does the “Incubation time at which inhibition of liposome leakage was seen” value (human GSDMD; preincubation with GSDMD 2–90 min, 0–5.6 μM) read?
The value was at most 2 min.

What about the “Survival of Casp1–/– mice” value (C57BL/6J mice) of the same compound?
Its value is “protected”.

What about the “IL-1β in culture supernatant” value (LPS-primed THP-1 cells [1]; immunoblot) of the same compound?
Its value is “no IL-1β was detected”.

And the “Nigericin-induced IL-1β secretion” value (THP-1)?
Its value is “inhibited”.

And the “LPS transfection-induced IL-1β secretion” value (iBMDM)?
Its value is “inhibited”.

What about the ASC speck formation (LPS-primed THP-1 cells [3]) of the same compound?
Its ASC speck formation is “only modestly inhibited”.

And the “Inhibition of pore formation of pre-cleaved GSDMA3” value (pre-cleaved mouse GSDMA3)?
Its value is “did not inhibit”.

And the “Effect on necroptosis (cell viability)” value (HT-29 cells)?
Its value is “no effect”.

And the “Decrease of IC50 for inhibiting pyroptosis with Cu(II)” value (LPS-primed THP-1)?
Its value is 24 fold.

What about the “Effect on AIM2 inflammasome-triggered cell death” value (Mouse iBMDMs) of the same compound?
The value was “impaired cell death in a dose-dependent manner”.

How did the “Inhibition … (in words)” value (human GSDMD) turn out when `C=CC(=O)N1CCC[C@@H](n2nc(-c3ccc(Oc4ccccc4)cc3)c3c(N)ncnc32)C1` [ibrutinib] was run?
Its value is “hardly any activity”.

Which “Inhibition … (in words)” value (human GSDMD) does the source give for `CN(C)C/C=C/C(=O)Nc1cc2c(Nc3ccc(F)c(Cl)c3)ncnc2cc1O[C@H]1CCOC1` [afatinib] here?
Its value is “hardly any activity”.

How did the “Inhibition … (in words)” value (human GSDMD) turn out when `COc1ccccc1-c1cc2n(n1)Cc1ccc(NC(C)=O)cc1OC2` [LDC7559] was run?
Its value is “no activity”.

Which results are given for `COc1nccnc1NS(=O)(=O)c1ccc(NC(=O)/C=C/c2ccc([N+](=O)[O-])s2)cc1` [NSA, necrosulfonamide]?
Inhibition of GSDMD and caspase-11-mediated liposome leakage (in words) (human GSDMD): moderately inhibited; Proteolytic processing of caspase-1, GSDMD and pro-IL-1β (LPS-primed iBMDMs): inhibited; Effect on necroptosis (cell viability) (HT-29 cells): blocked
